The target of assay [1] is Serine/threonine-protein kinase PAK 4 (Homo sapiens) (UniProt O96013). Kind of assay: Inhibition of human recombinant PAK4 at 15 nM in presence of ATP by radiometric assay relative to control.
The target in assay [2] is MAP kinase-activated protein kinase 2 (Homo sapiens) (UniProt P49137). Kind of assay: Inhibition of human recombinant MAPKAPK2 at 15 nM related to control ULK1.
Assay [3] deals with Homeodomain-interacting protein kinase 1 (Homo sapiens) (UniProt Q86Z02). Nature of the assay: Inhibition of human recombinant HIPK1 at 15 nM related to control ULK1.
Chain of Homeodomain-interacting protein kinase 1 (Homo sapiens) (Q86Z02 whole entry, looked up, canonical isoform): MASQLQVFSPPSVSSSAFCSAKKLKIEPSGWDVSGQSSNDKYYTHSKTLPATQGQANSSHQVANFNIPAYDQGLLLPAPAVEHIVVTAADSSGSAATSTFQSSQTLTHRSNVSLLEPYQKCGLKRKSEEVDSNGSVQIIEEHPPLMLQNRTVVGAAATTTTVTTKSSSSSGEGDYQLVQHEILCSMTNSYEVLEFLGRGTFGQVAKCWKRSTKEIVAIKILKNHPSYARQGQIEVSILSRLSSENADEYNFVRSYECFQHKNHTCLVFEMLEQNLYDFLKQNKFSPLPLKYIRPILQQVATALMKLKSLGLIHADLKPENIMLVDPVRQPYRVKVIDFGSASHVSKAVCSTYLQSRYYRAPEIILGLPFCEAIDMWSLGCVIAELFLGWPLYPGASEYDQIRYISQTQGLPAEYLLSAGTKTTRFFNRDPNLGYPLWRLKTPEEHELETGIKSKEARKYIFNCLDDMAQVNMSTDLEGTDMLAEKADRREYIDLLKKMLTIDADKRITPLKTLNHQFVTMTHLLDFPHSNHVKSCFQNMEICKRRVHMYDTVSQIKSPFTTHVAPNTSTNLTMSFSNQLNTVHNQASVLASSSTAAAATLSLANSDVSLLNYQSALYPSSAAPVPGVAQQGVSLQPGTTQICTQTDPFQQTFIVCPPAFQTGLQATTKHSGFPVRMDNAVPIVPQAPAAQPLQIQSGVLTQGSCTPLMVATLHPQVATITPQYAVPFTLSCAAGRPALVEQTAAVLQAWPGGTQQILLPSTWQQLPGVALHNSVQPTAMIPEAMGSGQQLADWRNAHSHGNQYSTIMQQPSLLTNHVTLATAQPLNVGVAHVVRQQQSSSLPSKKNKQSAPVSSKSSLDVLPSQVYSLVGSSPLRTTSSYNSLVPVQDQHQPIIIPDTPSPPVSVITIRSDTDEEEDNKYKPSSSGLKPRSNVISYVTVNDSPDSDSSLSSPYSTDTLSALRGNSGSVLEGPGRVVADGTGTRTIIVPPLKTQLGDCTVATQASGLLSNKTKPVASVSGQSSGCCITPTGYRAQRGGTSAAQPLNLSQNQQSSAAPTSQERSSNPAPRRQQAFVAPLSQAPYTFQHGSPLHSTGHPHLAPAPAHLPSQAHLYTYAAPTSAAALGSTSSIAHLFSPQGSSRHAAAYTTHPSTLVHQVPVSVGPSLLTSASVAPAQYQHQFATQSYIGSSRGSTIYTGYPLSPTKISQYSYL
For assay [4], the target named is Casein kinase I isoform gamma-2 (Homo sapiens) (UniProt P78368). Nature of the assay: Inhibition of human recombinant CK1g2 at 15 nM related to control ULK1.
Assay [5] addresses T1, Activin receptor type-1B (Homo sapiens) (UniProt P36896).
T1 sequence (whole entry): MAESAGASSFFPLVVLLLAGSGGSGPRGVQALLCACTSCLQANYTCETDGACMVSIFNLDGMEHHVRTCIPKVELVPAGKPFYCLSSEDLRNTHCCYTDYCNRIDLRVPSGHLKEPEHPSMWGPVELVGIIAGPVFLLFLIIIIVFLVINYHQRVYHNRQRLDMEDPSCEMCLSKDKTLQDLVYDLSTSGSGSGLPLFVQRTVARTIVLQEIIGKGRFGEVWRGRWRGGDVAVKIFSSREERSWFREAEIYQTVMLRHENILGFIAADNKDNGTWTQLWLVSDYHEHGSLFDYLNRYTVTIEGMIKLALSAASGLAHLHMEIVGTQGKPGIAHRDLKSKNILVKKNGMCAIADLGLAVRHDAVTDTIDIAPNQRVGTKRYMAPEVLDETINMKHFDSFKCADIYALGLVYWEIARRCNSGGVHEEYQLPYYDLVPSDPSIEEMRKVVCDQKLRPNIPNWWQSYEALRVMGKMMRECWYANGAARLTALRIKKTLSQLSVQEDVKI
Nature of the assay: Inhibition of human recombinant ALK4 at 15 nM related to control ULK1. The gist of the method: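 Panel of 327 recombinant human kinases, each assayed in vitro by radiometric activity assay in duplicate at a single inhibitor concentration per compound, chosen with reference to its ULK1 inhibition. Activity remaining was expressed as percent of vehicle control, and percent inhibition was calculated as 100 minus percent activity remaining.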

The species named for another assay is Homo sapiens. Nature of the assay: Inhibition of human recombinant KHS1 at 15 nM related to control ULK1.
Assay [6] deals with T2, Serine/threonine-protein kinase Nek9 (Homo sapiens) (UniProt Q8TD19).
T2 sequence (whole entry): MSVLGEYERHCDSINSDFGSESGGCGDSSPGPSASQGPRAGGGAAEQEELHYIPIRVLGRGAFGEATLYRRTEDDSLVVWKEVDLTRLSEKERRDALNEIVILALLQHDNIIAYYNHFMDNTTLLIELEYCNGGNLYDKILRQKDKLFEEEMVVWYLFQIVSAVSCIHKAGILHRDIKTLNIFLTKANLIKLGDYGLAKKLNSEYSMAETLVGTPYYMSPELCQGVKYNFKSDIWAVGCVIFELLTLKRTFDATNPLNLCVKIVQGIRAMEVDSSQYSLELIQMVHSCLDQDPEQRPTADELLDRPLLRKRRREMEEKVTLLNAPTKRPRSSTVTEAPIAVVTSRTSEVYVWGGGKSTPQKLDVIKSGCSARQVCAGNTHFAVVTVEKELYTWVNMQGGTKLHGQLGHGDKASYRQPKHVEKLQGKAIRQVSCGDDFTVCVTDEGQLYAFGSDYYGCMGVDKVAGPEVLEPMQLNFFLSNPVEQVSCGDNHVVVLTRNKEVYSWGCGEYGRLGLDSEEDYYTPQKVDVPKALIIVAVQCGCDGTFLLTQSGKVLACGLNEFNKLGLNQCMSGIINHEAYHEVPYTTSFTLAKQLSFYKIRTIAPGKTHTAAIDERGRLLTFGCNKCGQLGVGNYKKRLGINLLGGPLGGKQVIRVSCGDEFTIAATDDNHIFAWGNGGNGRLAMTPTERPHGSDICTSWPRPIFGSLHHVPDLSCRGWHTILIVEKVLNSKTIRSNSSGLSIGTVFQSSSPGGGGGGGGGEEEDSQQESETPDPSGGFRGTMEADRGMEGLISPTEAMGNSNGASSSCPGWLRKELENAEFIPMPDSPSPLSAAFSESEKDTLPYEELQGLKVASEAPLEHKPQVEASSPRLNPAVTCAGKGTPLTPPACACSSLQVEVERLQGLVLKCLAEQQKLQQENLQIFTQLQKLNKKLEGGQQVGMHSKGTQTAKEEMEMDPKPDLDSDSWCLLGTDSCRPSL
Kind of assay: Inhibition of human recombinant NEK9 at 40 nM related to control ULK1.

Assay [7] concerns the target Tyrosine-protein kinase Fer (Homo sapiens) (UniProt P16591). Kind of assay: Inhibition of human recombinant FER at 40 nM related to control ULK1.
Assay [8] addresses SRSF protein kinase 1 (Homo sapiens) (UniProt Q96SB4). Kind of assay: Inhibition of human recombinant SRPK1 at 500 nM related to control ULK1.
The target in assay [9] is Serine/threonine-protein kinase tousled-like 2 (Homo sapiens) (UniProt Q86UE8). Kind of assay: Inhibition of human recombinant TLK2 at 500 nM in presence of ATP by radiometric assay relative to control.
Assay [10] deals with G protein-coupled receptor kinase 6 (Homo sapiens) (UniProt P43250). Nature of the assay: Inhibition of human recombinant GPRK6 at 500 nM in presence of ATP by radiometric assay relative to control.
Chain of G protein-coupled receptor kinase 6 (Homo sapiens) (P43250 whole entry, looked up, the tested form may be a part): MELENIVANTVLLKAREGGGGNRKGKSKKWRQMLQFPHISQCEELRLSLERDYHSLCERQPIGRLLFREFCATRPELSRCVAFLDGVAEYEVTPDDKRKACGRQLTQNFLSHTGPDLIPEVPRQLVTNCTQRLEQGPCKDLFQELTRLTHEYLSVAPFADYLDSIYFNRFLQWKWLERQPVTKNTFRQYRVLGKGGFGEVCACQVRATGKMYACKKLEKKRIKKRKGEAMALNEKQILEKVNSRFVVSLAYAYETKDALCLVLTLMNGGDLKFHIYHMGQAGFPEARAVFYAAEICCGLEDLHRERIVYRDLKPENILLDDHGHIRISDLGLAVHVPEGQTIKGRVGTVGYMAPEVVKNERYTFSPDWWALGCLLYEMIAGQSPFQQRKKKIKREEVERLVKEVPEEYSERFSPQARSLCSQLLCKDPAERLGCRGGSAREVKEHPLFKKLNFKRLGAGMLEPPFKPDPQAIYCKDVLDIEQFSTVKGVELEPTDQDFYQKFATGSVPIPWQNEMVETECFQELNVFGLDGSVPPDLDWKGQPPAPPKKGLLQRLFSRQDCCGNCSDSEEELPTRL
Assay [11] deals with LIM domain kinase 1 (Homo sapiens) (UniProt P53667). Kind of assay: Inhibition of human recombinant LIMK1 at 500 nM related to control ULK1.
Chain of LIM domain kinase 1 (Homo sapiens) (P53667 whole entry, looked up, the tested form may be a part): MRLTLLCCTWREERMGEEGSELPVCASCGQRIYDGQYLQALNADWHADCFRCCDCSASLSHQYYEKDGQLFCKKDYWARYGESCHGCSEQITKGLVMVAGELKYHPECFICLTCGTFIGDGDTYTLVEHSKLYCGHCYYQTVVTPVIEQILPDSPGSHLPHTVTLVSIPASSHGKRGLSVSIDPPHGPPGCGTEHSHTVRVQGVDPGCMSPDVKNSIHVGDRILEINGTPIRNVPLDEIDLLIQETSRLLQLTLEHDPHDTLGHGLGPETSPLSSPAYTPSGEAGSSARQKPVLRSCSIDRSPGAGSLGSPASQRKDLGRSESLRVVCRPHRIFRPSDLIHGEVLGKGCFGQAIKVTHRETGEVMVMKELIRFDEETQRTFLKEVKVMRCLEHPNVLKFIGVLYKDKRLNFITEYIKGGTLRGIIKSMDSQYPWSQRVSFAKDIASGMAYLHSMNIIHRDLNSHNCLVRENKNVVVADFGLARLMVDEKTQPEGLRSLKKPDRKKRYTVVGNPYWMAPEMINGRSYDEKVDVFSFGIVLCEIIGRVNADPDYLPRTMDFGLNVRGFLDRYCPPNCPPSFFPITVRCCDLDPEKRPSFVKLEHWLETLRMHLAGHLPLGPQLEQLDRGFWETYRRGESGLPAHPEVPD
Assay [12] addresses Proto-oncogene tyrosine-protein kinase receptor Ret (Homo sapiens) (UniProt P07949). Kind of assay: Inhibition of human recombinant RET at 500 nM in presence of ATP by radiometric assay relative to control.
Assay [13] has as its target Platelet-derived growth factor receptor alpha (Homo sapiens) (UniProt P16234). Nature of the assay: Inhibition of human recombinant PDGFRa at 500 nM in presence of ATP by radiometric assay relative to control.

3 compounds from ChEMBL document CHEMBL5653631, “A Potent and Selective ULK1 Inhibitor Suppresses Autophagy and Sensitizes Cancer Cells to Nutrient Stress” (iScience, 2018) can be followed below.

As usually defined, the inhibition is how much of the control response was suppressed.

Chain of Tyrosine-protein kinase Fer (Homo sapiens) (P16591 whole entry, looked up): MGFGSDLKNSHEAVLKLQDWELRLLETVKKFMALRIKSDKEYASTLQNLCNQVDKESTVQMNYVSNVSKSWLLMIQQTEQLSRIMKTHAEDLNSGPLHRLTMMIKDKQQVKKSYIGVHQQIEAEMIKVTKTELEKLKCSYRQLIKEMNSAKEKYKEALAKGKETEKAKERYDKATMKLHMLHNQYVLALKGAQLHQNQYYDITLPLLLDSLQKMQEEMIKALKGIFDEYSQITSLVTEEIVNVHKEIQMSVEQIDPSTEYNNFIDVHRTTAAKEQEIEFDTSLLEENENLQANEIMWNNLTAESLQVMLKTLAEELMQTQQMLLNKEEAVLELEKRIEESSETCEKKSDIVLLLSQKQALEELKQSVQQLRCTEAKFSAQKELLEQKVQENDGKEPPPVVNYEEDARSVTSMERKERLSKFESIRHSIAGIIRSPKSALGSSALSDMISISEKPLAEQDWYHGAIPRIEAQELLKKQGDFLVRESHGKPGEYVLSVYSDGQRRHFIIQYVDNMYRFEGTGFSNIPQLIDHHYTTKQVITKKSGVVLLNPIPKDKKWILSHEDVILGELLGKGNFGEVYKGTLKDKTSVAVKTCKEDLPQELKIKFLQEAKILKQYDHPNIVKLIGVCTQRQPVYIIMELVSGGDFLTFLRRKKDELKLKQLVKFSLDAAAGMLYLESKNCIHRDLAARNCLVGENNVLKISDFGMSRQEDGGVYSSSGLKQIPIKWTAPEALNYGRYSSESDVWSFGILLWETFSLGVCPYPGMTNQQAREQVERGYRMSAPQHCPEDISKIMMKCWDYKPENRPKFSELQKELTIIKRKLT
Chain of Proto-oncogene tyrosine-protein kinase receptor Ret (Homo sapiens) (P07949 whole entry): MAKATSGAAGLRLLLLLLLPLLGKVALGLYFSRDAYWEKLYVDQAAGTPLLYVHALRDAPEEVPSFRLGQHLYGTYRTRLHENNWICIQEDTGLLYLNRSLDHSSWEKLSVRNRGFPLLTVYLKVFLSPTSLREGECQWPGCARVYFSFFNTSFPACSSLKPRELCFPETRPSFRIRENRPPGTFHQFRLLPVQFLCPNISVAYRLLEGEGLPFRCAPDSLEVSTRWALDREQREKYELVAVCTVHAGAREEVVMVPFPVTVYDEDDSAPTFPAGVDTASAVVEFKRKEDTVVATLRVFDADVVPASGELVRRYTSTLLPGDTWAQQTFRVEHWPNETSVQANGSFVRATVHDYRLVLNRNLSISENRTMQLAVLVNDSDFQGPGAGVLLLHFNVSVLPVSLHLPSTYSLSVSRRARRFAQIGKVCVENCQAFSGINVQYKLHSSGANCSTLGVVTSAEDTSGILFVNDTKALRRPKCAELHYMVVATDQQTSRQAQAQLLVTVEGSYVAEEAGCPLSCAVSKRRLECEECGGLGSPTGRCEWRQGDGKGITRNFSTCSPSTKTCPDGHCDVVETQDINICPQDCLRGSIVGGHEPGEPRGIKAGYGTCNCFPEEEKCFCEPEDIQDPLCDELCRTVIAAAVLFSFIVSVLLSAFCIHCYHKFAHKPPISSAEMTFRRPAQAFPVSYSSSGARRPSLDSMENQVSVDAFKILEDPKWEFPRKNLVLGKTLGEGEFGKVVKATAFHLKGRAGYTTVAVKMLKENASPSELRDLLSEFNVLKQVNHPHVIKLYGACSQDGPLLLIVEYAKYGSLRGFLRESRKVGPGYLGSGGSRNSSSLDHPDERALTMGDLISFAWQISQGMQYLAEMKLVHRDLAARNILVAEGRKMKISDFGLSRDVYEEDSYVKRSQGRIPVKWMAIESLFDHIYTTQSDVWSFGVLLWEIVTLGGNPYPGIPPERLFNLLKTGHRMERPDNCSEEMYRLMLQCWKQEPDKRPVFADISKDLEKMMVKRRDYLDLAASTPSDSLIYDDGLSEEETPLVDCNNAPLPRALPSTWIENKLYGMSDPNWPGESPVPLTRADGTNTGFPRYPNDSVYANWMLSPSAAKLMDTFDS
Chain of MAP kinase-activated protein kinase 2 (Homo sapiens) (P49137 whole entry, looked up): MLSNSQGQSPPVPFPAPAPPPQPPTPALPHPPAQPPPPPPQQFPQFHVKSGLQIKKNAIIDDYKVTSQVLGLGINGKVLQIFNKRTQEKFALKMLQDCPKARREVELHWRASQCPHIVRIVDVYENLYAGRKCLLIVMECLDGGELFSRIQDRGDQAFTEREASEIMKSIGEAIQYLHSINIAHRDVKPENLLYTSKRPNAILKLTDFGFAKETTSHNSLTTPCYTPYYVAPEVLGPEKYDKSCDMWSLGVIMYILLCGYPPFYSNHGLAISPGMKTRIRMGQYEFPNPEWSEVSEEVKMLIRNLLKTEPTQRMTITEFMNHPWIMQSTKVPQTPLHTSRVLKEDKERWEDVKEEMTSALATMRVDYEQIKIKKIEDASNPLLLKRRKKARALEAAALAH

As to `CC(C)[C@H](NC(=O)c1cc(-c2cnn3cc(-c4ccc(OCCN5CCCCC5)cc4)cnc23)cs1)C(F)(F)F`, the inhibition in assay [1] turned out to be 0%. For the same compound, the fold change (FC) in assay [2] stood at 0; in assay [3] it was 0; in assay [4], 0; in assay [5] it was 0.23; in the assay listed under Homo sapiens it was 0.16.

Consider `O=C(N[C@@H](C1CC1)C(F)(F)F)c1cc(-c2cnn3cc(-c4ccc(F)cc4)cnc23)cs1`, for which the figures for the fold change (FC) in assay [6] and in assay [7] were 0.07 and 0, respectively.

For `CNC(=O)c1ccccc1Oc1nc(Nc2cc(OC)c(OC)c(OC)c2)ncc1Br`, the fold change (FC) in [8] stood at 0.14; in [11] it was 0.03. For the same compound, the inhibition was 0% in assay [9], 12% in assay [10], 3% in assay [12] and 0% in [13].
